Positions count from the first letter of the chain named. Values belong to the compound of their own block, whether it stands above or below them.
Experiments:
Assay type in all cases: cell-based
[1] = target: T1, E363Q mutant CNGA1 channel (Bos taurus, UniProt Q00194, E363Q); test: Block of E363Q single-channel currents by extracellular Mg^2+
T1 sequence (Q00194 1-690 E363Q): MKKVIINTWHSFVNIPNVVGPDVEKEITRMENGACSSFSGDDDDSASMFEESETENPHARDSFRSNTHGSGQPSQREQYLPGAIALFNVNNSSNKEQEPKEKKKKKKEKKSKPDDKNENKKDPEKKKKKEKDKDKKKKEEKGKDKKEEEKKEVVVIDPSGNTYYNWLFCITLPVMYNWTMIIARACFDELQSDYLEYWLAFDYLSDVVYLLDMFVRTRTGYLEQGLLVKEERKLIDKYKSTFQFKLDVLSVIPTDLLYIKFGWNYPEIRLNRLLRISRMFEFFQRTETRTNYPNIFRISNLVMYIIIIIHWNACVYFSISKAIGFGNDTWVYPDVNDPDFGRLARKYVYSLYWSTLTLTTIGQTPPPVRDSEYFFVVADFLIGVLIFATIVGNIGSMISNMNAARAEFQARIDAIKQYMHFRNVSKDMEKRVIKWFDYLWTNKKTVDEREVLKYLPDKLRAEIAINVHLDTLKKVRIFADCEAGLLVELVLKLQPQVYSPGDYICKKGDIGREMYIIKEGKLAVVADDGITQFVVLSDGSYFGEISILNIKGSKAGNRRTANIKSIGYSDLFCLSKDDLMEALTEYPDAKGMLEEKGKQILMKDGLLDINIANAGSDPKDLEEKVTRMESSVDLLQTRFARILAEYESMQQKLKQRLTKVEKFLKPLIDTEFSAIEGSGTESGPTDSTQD
Method in brief: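 Xenopus laevis oocytes were collagenase-defolliculated, cRNA-injected, and kept at 18°C. […] E363Q single-channel currents were recorded at 120 or −120 mV with or without 0.1 mM extracellular Mg2+, one patch per trace. Filtering was 1 kHz and sampling 10 kHz. Amplitudes are mean ± SEM, n = 5–20.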

wild-type CNGA1 channels = target: T2, wild-type CNGA1 channels (Bos taurus, UniProt Q00194)
T2 sequence (Q00194 1-690): T1 sequence (Q00194 1-690 E363Q) with Q363E

[2] = target: T1, E363Q mutant CNGA1 channel
[3] = tested on: WT and E363Q CNGA1 channels; conditions: fit of Eq. 1 to G-V relations 10 to 200 mV, WT and E363Q together
[4] = target: T3, I386A mutant CNGA1 channel (Bos taurus, UniProt Q00194, I386A); test: Voltage-dependent block by intracellular PhTx, I386A
T3 sequence (Q00194 1-690 I386A): T1 sequence (Q00194 1-690 E363Q) with Q363E, I386A
Method in brief: (§1)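 WT or mutant CNGA1 cRNA was injected into collagenase-defolliculated Xenopus oocytes. […] I-V curves were taken from −80 mV holding with steps of −200 to 200 mV in 10-mV increments. No-cGMP currents were subtracted as background. Recordings were made with or without 10 µM intracellular PhTx, and fraction unblocked (I/Io) was reported as mean ± SEM, n = 4–6.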

[5] = target: T4, I390A mutant CNGA1 channel (Bos taurus, UniProt Q00194, I390A); test: Voltage-dependent block by intracellular PhTx, I390A
T4 sequence (Q00194 1-690 I390A): T1 sequence (Q00194 1-690 E363Q) with Q363E, I390A
Method in brief: as §1

[6] = target: T5, T389A mutant CNGA1 channel (Bos taurus, UniProt Q00194, T389A); test: Voltage-dependent block by intracellular PhTx, T389A
T5 sequence (Q00194 1-690 T389A): T1 sequence (Q00194 1-690 E363Q) with Q363E, T389A
Method in brief: as §1

[7] = target: T6, V384A mutant CNGA1 channel (Bos taurus, UniProt Q00194, V384A); test: Voltage-dependent block by intracellular PhTx, V384A
T6 sequence (Q00194 1-690 V384A): T1 sequence (Q00194 1-690 E363Q) with Q363E, V384A
Method in brief: as §1

[8] = target: T7, F387A mutant CNGA1 channel (Bos taurus, UniProt Q00194, F387A); test: Voltage-dependent block by intracellular PhTx, F387A
T7 sequence (Q00194 1-690 F387A): T1 sequence (Q00194 1-690 E363Q) with Q363E, F387A
Method in brief: as §1

[9] = target: T8, wild-type (WT) CNGA1 channel (Bos taurus, UniProt Q00194); test: Voltage-dependent block by intracellular PhTx, wild type
T8 sequence (Q00194 1-690): T1 sequence (Q00194 1-690 E363Q) with Q363E
Method in brief: as §1

[10] = read-out: appKd, Boltzmann fit of I/Io at 10 µM intracellular PhTx
[11] = valence of block, Boltzmann fit

- Ki ([1]; read-out: estimated Ki, −120 mV, estimated from 37% reduction at 100 µM): 170 µM
- reduction of single-channel current amplitude ([1]; −120 mV, 100 µM external Mg^2+): 37%
Compound: [Mg+2] [Mg^2+]

- valence factor of KL (wild-type CNGA1 channels): 0.04
- Hill coefficient (n) (wild-type CNGA1 channels; common to −200 and 200 mV): 1.48 ± 0.03
- variation of KL (wild-type CNGA1 channels; over 400 mV (−200 to 200 mV)): twofold
- valence factor of KL [2]: −0.1
- Hill coefficient (n) ([2]; common to 40 and 200 mV): 1.44 ± 0.01
- Kd ([3]; read-out: KL): 78 ± 4 µM
Compound: Nc1nc2c(ncn2[C@@H]2O[C@@H]3COP(=O)(O)O[C@H]3[C@H]2O)c(=O)[nH]1 [cGMP, cyclic GMP]
- Hill coefficient (n) [3]: 1.44 ± 0.06

Compound: philanthotoxin [PhTx]
- Kd [4, 10]: 0.83 µM
- Z [4, 11]: 2.55 ± 0.07
- Kd [5, 10]: 1.2 µM
- Z [5, 11]: 2.67 ± 0.08
- Kd [6, 10]: 1.6 µM
- Z [6, 11]: 2.25 ± 0.06
- Kd [7, 10]: 3.5 µM
- Z [7, 11]: 2.81 ± 0.09
- Kd [8, 10]: 52 µM
- Z [8, 11]: 0.96 ± 0.02
- Kd [9, 10]: 1.6 µM
- Z [9, 11]: 2.48 ± 0.07
